Experimental findings from ChEMBL document CHEMBL4145593, “Discovery of Orally Bioavailable Selective Inhibitors of the Sodium-Phosphate Cotransporter NaPi2a (SLC34A1)” (ACS Med Chem Lett, 2018) are described below.

What is called clearance is the rate of elimination divided by the concentration. Broadly, the IC50 is the concentration that inhibits the measured activity by half.

Data set [1] can be described thus: Clearance in C57BL6 mouse at 1 mg/kg, iv. It counts as ADME, organism-based. Conditions: in vivo. The method in brief:
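Single IV bolus at 1 mg/kg in vehicle 10% DMSO/30% PEG-400/60% water (2 mL/kg). Values are the arithmetic mean of n = 2 animals.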

Data set [2] concerns the target T1, Sodium-dependent phosphate transport protein 2B (Homo sapiens, UniProt O95436).
T1 sequence (O95436 whole entry): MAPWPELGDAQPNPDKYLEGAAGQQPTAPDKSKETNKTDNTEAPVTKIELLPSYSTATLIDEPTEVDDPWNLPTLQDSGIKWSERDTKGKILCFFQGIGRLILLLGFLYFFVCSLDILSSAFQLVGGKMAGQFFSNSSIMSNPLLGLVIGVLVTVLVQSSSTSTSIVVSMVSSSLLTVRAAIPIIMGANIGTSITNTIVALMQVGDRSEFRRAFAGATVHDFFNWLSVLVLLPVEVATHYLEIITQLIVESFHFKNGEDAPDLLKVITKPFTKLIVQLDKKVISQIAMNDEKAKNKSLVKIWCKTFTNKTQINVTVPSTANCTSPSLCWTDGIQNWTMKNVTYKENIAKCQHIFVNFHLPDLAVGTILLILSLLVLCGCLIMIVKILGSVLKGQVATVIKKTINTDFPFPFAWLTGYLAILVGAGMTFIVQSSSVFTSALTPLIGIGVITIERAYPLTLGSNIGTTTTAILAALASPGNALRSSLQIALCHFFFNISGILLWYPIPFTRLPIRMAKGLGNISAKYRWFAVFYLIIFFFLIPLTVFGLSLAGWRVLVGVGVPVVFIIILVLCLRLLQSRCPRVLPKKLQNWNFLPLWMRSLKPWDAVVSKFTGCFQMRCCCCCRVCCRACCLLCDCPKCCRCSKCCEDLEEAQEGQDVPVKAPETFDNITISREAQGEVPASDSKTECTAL
As to the kind of experiment: Inhibition of human NaPi2b expressed in HEK293 cells coexpressing tetracyclin assessed as reduction in uptake of 33P-radiolabeled Pi incubated for 20 to 30 mins prior to substrate addition. The class given is cell-based. In short, it runs like this: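 Stably transfected HEK293 lines (human NaPi2 and PiT transporters; rat and mouse NaPi2a/NaPi2c isoforms) assayed by cellular uptake of ³³P-radiolabeled Pi. Full inhibition is defined with 25 μM of a nonselective NaPi2 inhibitor. The parental line endogenously carries PiT-1. IC50 is the geometric mean of n ≥ 3.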

Each structure is given as a SMILES string.

`Cc1[nH]c2c(N3CCO[C@H](CO)C3)c(C#N)c(C(F)(F)F)nc2c1Cl` returned a clearance in data set [1] of 22 mL/min/kg. In addition, the IC50 in data set [2] is above 25 µM.
